18 molecules from ChEMBL document CHEMBL4811308, “Design, synthesis and broad spectrum antibreast cancer activity of diarylindoles via induction of apoptosis in aggressive breast cancer cells” (Bioorg Med Chem, 2021) can be followed below.

Active and inactive are the calls of the source. No cut-off for these calls is given here. Bounds are passed on as bounds.

The test system of one assay is MDA-MB-231. The assay is described as follows: Cytotoxicity against human MDA-MB-231 cells assessed as reduction in cell viability incubated for 24 hrs by MTT assay. It is filed as functional, cell-based. The conditions noted are these: MDA-MB-231, 24 h. In a few lines: (§1)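 MTT viability: cells seeded at 1 × 10^4/well, grown 24 h, then exposed to a concentration range of compound for 24 h. MTT (5 mg/mL stock) added for 3 h, formazan dissolved in DMSO, absorbance read at 540 nm.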
Background: Formazan colour is commonly taken as a measure of viable cells.

The subject of a further assay is PC-3. The experiment in a line: Cytotoxicity against human PC-3 cells assessed as reduction in cell viability incubated for 24 hrs by MTT assay. The format is functional, cell-based. The conditions noted are these: PC-3, 24 h. The gist of the method: as §1
Another assay relates to MCF7. The experiment in a line: Cytotoxicity against human MCF7 cells assessed as reduction in cell viability incubated for 24 hrs by MTT assay. It is filed as functional, cell-based. The conditions noted are these: MCF7, 24 h. The gist of the method:
as §1

A further assay deals with HEK293. The experiment in a line: Cytotoxicity against human HEK293 cells assessed as reduction in cell viability incubated for 24 hrs by MTT assay. The format is cell-based. The conditions noted are these: HEK293, 24 h. The gist of the method:
as §1

For a further assay, the target named is Tubulin (Homo sapiens) (UniProt P68371+Q9H4B7+P0DPH7+P68366+Q13509+Q71U36+P04350+Q3ZCM7+P07437+P68363+Q9BQE3+Q6PEY2+Q13885+Q9BVA1+Q9BUF5). The experiment in a line: Induction of tubulin polymerization (unknown origin) at 10 uM incubated for 1 hr by spectrometric analysis. The format is protein-complex assay.

As to `COc1ccc2c(c1)c(Cc1ccc(OCc3ccccc3)cc1)c(-c1cc(OC)c(OC)c(OC)c1)n2Cc1ccc(OCc2ccccc2)cc1`, the IC50 in the assay on MDA-MB-231, with PC-3 and in the assay with MCF7 was greater than 30 µM throughout.

As for `COc1ccc2c(c1)c(Cc1ccc(O)cc1)c(-c1cc(OC)c(OC)c(OC)c1)n2Cc1ccc(O)cc1`, the IC50 with MDA-MB-231, in the assay with PC-3 and in the assay on MCF7 was greater than 30 µM each time.

For `COc1ccc2c(c1)c(Cc1ccccc1)c(-c1cc(OC)c(OC)c(OC)c1)n2Cc1ccccc1`, the IC50 in the assay with MDA-MB-231, with PC-3 and in the assay with MCF7 was greater than 30 µM each time.

Take `COc1ccc(Cn2c(-c3cc(OC)c(OC)c(OC)c3)cc3cc(OC)ccc32)cc1`: the half-maximal inhibitory concentration (IC50) in the assay on MDA-MB-231, in the assay with PC-3 and in the assay on MCF7 was greater than 30 µM throughout.

With `COc1ccc2c(c1)cc(-c1cc(OC)c(OC)c(OC)c1)n2Cc1ccc(OCCN2CCCCC2)cc1`, the 50% inhibitory concentration (IC50) in the assay on MDA-MB-231 was greater than 30 µM; with PC-3 it was 21.8 µM; in the assay with MCF7 it was 21.6 µM.

As for `CC/C(=C(\c1ccccc1)c1ccc(OCCN(C)C)cc1)c1ccccc1` [TAMOXIFEN], the half-inhibitory concentration (IC50) in the assay on HEK293 was 22.4 µM; in the assay on PC-3, 15.8 µM; with MCF7 it was 8.42 µM.

As for `COc1ccc2c(c1)cc(-c1cc(OC)c(OC)c(OC)c1)n2Cc1ccccc1`, the 50% inhibitory concentration (IC50) in the assay with MDA-MB-231, with PC-3 and in the assay with MCF7 was greater than 30 µM throughout.

Regarding `COc1ccc2[nH]c(-c3cc(OC)c(OC)c(OC)c3)cc2c1`, the IC50 in the assay on MDA-MB-231, in the assay with PC-3 and with MCF7 was greater than 30 µM throughout.

Turning to `COc1ccc2c(c1)cc(-c1cc(OC)c(OC)c(OC)c1)n2Cc1ccc(OCc2ccccc2)cc1`, the IC50 in the assay on MDA-MB-231, in the assay with PC-3 and in the assay with MCF7 was greater than 30 µM in each case.

As to `CCOC(=O)COc1ccc(Cn2c(-c3cc(OC)c(OC)c(OC)c3)cc3cc(OC)ccc32)cc1`, the half-inhibitory concentration (IC50) with MDA-MB-231, with PC-3 and in the assay on MCF7 was greater than 30 µM each time.

In the case of `COc1ccc2c(c1)cc(-c1cc(OC)c(OC)c(OC)c1)n2Cc1ccc(OC(C)CN(C)C)cc1` (stereo unspecified), the half-maximal inhibitory concentration (IC50) with MDA-MB-231 is 10.6 µM; in the assay with PC-3, 13.3 µM; with MCF7, 14.7 µM.

Take `COc1ccc2c(c1)cc(-c1cc(OC)c(OC)c(OC)c1)n2Cc1ccc(OCCN2CCCC2)cc1`: the IC50 with MDA-MB-231 was found to be 12.4 µM; in the assay with PC-3, 6.03 µM; with MCF7 it was 5.08 µM.

As for `COc1ccc2c(c1)c(Cc1ccc(OCCN3CCCC3)cc1)c(-c1cc(OC)c(OC)c(OC)c1)n2Cc1ccc(OCCN2CCCC2)cc1`, the 50% inhibitory concentration (IC50) in the assay on MDA-MB-231 is 9.45 µM; in the assay on PC-3, 7.48 µM; in the assay with MCF7 it was 4.25 µM.

For `COc1ccc2c(c1)cc(-c1cc(OC)c(OC)c(OC)c1)n2Cc1ccc(O)cc1`, the IC50 was 17.3 µM in the assay on MDA-MB-231, greater than 30 µM in the assay on PC-3 and greater than 30 µM in the assay on MCF7.

As for `CCN(CC)CCOc1ccc(Cn2c(-c3cc(OC)c(OC)c(OC)c3)cc3cc(OC)ccc32)cc1`, the values for the half-maximal inhibitory concentration (IC50) in the assay on MDA-MB-231, in the assay on PC-3 and in the assay with MCF7 were 13.2 µM, 15 µM and 29.8 µM, respectively.

Regarding `COc1ccc2c(c1)cc(-c1cc(OC)c(OC)c(OC)c1)n2Cc1ccc(OCCN(C)C)cc1`, the values for the IC50 with MDA-MB-231, in the assay on PC-3 and in the assay on MCF7 were 7.84 µM, 6.87 µM and 6.67 µM, respectively.

Consider `COc1ccc(Cc2c(-c3cc(OC)c(OC)c(OC)c3)n(Cc3ccc(OC)cc3)c3ccc(OC)cc23)cc1`, for which the half-maximal inhibitory concentration (IC50) in the assay with MDA-MB-231, in the assay with PC-3 and in the assay with MCF7 was greater than 30 µM in each case.

As to `CC(=O)O[C@H]1C(=O)[C@@]2(C)[C@H]([C@H](OC(=O)c3ccccc3)[C@]3(O)C[C@H](OC(=O)[C@H](O)[C@@H](NC(=O)c4ccccc4)c4ccccc4)C(C)=C1C3(C)C)[C@]1(OC(C)=O)CO[C@@H]1C[C@@H]2O` [PACLITAXEL], the concentration for half-maximal inhibition (IC50) in the assay with HEK293 was determined as 5.8 µM; with MDA-MB-231, 1.6 µM; in the assay with PC-3, 2.6 µM; in the assay on MCF7, 0.48 µM. Moreover, the outcome on Tubulin (Homo sapiens) was Active.

In general, IC50 refers to the midpoint of a concentration-inhibition curve.
